Screening results as filed in PubChem BioAssay.
CSN deneddyl inh: CSN deneddylation inhibition. AID 651999. Q92905. Purified CSN, SCF-Nedd8-OG deneddylation, fluorescence polarization. hit rate 0.38% among 360,000. inhibition, % at 12.5 µM;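 active means pattern-corrected inhibition above about 35%, with an unprinted fluorescence ratio check between 0.5 and 1.5, limit read from the data, passing the limit was not always enough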;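 further: 0% = enzyme with substrate and 100% = substrate without enzyme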
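Detection – fluorescence polarization · System – HEK293T-derived human Csn5 enzyme · Controls – substrate-only high control, full reaction low control · Timing – 90 min, room temperature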
Rpn11 block: blocks the human proteasome subunit Rpn11; O00487; human 26S proteasome, Ub4-pepOG fluorescence polarization; 20S core pre-blocked with epoxomicin; inhibition, % at 20 µM; hit rate 0.59% among 360,000; AID 588493;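 active means inhibition at 20 µM, scaled to each plate's controls, above about 33%, limit read from the data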
NadD block: blocks S. aureus nicotinate mononucleotide adenylyltransferase. hit rate 0.78% among 360,000. purified NadD enzyme, colorimetric absorbance read-out. inhibition, % at 20 µM. AID 602399; in the data active means inhibition above about 26%
HNF4A DNA FP: change in binding of human HNF4 alpha to DNA; HNF4a-FITC DNA binding, fluorescence polarization, 1 h; hit rate 0.3% among 360,000; P41235; activity change, % at 10 µM; in the data active means activity change above about 30%, passing the limit was not always enough
Target sequence (P41235 whole entry, looked up): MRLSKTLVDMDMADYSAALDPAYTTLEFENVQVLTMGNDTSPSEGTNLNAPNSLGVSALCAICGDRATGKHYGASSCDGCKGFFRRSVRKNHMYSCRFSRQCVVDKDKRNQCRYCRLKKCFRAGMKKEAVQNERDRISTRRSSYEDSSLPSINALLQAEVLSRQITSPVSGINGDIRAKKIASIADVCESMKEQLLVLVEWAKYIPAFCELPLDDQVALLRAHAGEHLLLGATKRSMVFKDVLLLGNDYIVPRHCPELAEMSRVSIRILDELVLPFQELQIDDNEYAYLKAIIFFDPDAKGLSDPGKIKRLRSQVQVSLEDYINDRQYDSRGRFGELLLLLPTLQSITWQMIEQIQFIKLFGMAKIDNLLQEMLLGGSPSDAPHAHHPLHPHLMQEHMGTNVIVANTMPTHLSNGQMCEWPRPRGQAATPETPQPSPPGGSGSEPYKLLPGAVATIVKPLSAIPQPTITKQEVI
TPT1 inh: C. albicans TPT1 enzyme inhibition; recombinant caTPT1, FP RNA substrate dephosphorylation; inhibition, % at 5 µM; hit rate 0.81% among 300,000; AID 1962;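 active means inhibition above the mean of all tested compounds plus 3 SD, set per screening campaign, cut at about 24% in these data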;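 further: plate controls were DMSO alone for no effect and ferristatin control at 100 nM for full effect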
PP1 counter: blocks human PP1-alpha phosphatase, a PP5 counter-screen. hit rate 0.9% among 320,000. purified PP1alpha, OMFP fluorescence. inhibition, % at 6.7 µM;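 active means inhibition above the mean inhibition of all tested compounds plus 3 SD, computed separately for each screening campaign, cut at about 15% in these data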
caTPT1 confirm: TPT1 (C. albicans) inhibition, confirmation | hit rate 74% among 2,400 | recombinant caTPT1, fluorescence polarization, RNase T1 coupled | inhibition, % at 5 µM | shares compounds with TPT1 inh;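 active means inhibition above the primary screen limit, the mean inhibition of all tested compounds plus 3 SD, cut at about 25% in these data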
RNase T1 inh: RNase T1 inhibition in TPT1 counter-screen | inhibition, % at 5 µM | AID 2153 | RNase T1 cleavage, fluorescence polarization, 1536-well | shares compounds with TPT1 inh | hit rate 83% among 2,400;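 active means inhibition above the solvent-only control well mean plus 3 SD, limit set per screening run, cut at about 23% in these data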;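 further: plate controls were DMSO wells with enzyme for no effect and wells without RNase T1 for full effect; inhibitors block cleavage so intact labeled substrate keeps polarization high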
Target sequence (P00651 whole entry, looked up): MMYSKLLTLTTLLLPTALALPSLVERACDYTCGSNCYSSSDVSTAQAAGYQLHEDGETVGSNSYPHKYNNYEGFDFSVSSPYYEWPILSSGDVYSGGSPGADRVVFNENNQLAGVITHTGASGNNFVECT
* marks the source's active call; other numbers are inactive results; . = not tested or not shown. The list is not random: actives were taken first. Their share in the collection is about 2.7%.

SMILES	CSN deneddyl inh	Rpn11 block	NadD block	HNF4A DNA FP	TPT1 inh	PP1 counter	caTPT1 confirm	RNase T1 inh
CN(C)c1ccc(/C=C/c2cc[n+]([O-])cc2)cc1	.	.	.	.	-11.3	-3.5	.	.
CC(c1ccccc1)C(NC(=O)OCC1c2ccccc2-c2ccccc21)C(=O)O (centres undefined)	0.5	-13.6	0.7	1.6	-0.5	4.8	.	.
CN(C)CCCn1c(N)c(C#N)c2nc3ccccc3nc21	20.0	.	2.3	90.8	26.2*	-3.4	30.5*	43.4*
COc1ccc(/C=C/C(=O)c2ccncc2)c2ccccc12	0.8	31.7	3.6	0.9	63.0*	2.4	73.0*	81.0*
COC1=C/C(=C/c2c(O)c(C#N)c3ccccn23)C=CC1=O	1.0	16.2	1.2	3.2	30.4*	-2.4	9.9	12.5
COc1ccc(CN2C(=O)c3ccccc3C(/C=N\OCc3ccc(F)cc3)C2=O)cc1 (centres undefined)	3.8	3.6	14.8	4.6	16.5	10.9	.	.
CC(NC(=O)COC(=O)CN1C(=O)C2CCCCC2C1=O)c1ccccc1 (centres undefined)	-1.8	-2.3	-1.5	-3.1	.	.	.	.
CCOc1cc(/C=N/NC(=O)C(N)=O)cc(Br)c1O	7.5	-3.6	2.4	1.3	-4.2	-0.9	.	.
O=C1C2C3C=CC(CC3)C2C(=O)N1/N=C/c1ccc(O)cc1 (centres undefined)	5.2	-3.0	3.3	2.2	-3.6	2.8	.	.
CCOc1ccc(N2C(=O)S/C(=C\c3ccc(O)c(OC)c3)C2=O)cc1	4.7	16.4	-5.3	10.9	65.9*	-1.0	48.1*	57.9*
Cc1ccc(O)c(C(=O)c2cc(C#N)c3nc4ccccc4n3c2)c1	6.1	.	13.8	81.3	39.5*	0.0	59.4*	72.2*
CC(=O)Oc1c(C)c(OC(C)=O)c2c(c1C(C)=O)OC1CC(=O)C(C(C)=O)=C(O)C21C (centres undefined)	2.9	13.4	-1.0	3.8	4.7	-1.5	.	.
O=C1NC(=S)N(C(=O)c2ccc(F)cc2)/C1=C/c1cccnc1	0.7	9.0	6.5	3.2	8.6	-0.4	.	.
Nc1[nH]c(C(=O)c2ccccc2)c(-c2ccccc2C(F)(F)F)c1C(=O)c1cccs1	5.3	.	12.6	10.3	.	.	.	.
CCN(CC)c1ccc(/C=c2/sc3nnc(-c4ccccc4C)n3c2=O)cc1	-40.4	.	3.8	24.4	109.2*	-4.1	165.2*	166.7*
O=C1/C(=C/N(C(=O)c2ccco2)c2ccc(Cl)cc2)Sc2ccccc21	9.5	16.4	0.8	13.2	68.9*	4.4	70.3*	82.4*
COc1ccc(CC(=O)N2CCCC2)c(OC)c1	1.5	1.3	6.1	0.8	1.3	-0.2	.	.
COCCNC(=O)C1(C)CCCN(Cc2ccc(Cl)c(Cl)c2)C1 (centres undefined)	0.9	-3.6	-10.7	-2.5	.	.	.	.
Cc1cc(C2C(C#N)=C(N)SC(N)=C2C#N)c(C)s1	105.6	.	3.7	85.4	100.8*	-1.7	46.1*	59.3*
O=C1OC(c2ccccc2)=CC1=Cc1ccccc1O	-0.2	11.0	1.4	-0.7	.	.	.	.
CCN1C(=O)/C(=C/C2=Cc3ccccc3OC2C)SC1=S (centres undefined)	25.9	.	-2.9	90.7*	42.6*	-2.6	92.9*	98.3*
Cc1cc(=O)oc2c3c4c(cc12)OCCN4CCC3	-2.8	-10.4	12.7	6.1	30.0*	3.3	12.8	22.0*
Cc1nnc(SCC(=O)Nc2cccc(S(=O)(=O)N3CCCC3)c2)n1C1CC1	-5.7	1.3	6.2	2.1	.	.	.	.
CC(=O)Nc1cccc(Oc2nc(NC(C)C)nc3cc(-c4ccccc4)sc23)c1	0.0	1.5	5.5	-0.6	.	.	.	.
Cc1nn(C2CCS(=O)(=O)C2)c2nc(C3CC3)cc(C(=O)Nc3cccc(C#N)c3)c12 (centres undefined)	4.0	-4.5	1.5	-0.2	.	.	.	.
SMILES	CSN deneddyl inh	Rpn11 block	NadD block	HNF4A DNA FP	TPT1 inh	PP1 counter	caTPT1 confirm	RNase T1 inh
COC(=O)CSc1nc(N)c2c3c(sc2n1)C(c1ccccc1)SC(c1ccccc1)C3 (centres undefined)	24.8	.	49.7*	24.7	72.2*	7.3	22.4	31.4*
O=C(N/N=C/c1ccc(F)cc1)c1cc(-c2ccc3c(c2)OCO3)n[nH]1	4.6	25.1	5.5	3.2	-1.6	2.2	.	.
O=[N+]([O-])c1cccc(/C=C/c2nc(C=Nc3ccc4ccccc4c3)c(O)o2)c1	5.2	2.2	-2.2	4.3	33.2*	-1.6	19.7	28.1*
O=C1CC(Sc2ncccn2)C(=O)N1c1ccccc1 (centres undefined)	0.7	-11.5	1.3	-0.4	-5.3	3.4	.	.
CCc1ccc(NC(=O)COC(=O)Cn2cnc3ccccc32)cc1	-1.6	-3.3	-1.1	-3.9	.	.	.	.
COc1ccc(C2CC(c3ccccc3)=NN2c2ccc(/C=N/NC(=O)c3ccncc3)cc2)cc1 (centres undefined)	2.4	4.6	-5.6	1.5	66.2*	6.6	51.6*	67.6*
CC(=O)N1c2ccc3ccccc3c2C2C=CCC2C1c1ccc(Br)cc1 (centres undefined)	.	.	.	.	36.1*	0.0	12.5	18.5
CC(C)(C)NC(=O)CSc1nc(O)cc(=O)n1-c1ccccc1F	56.2*	.	-1.9	78.2*	109.2*	1.6	84.2*	94.3*
O=[N+]([O-])c1ccc(NN=CC2CCCCCC2)c([N+](=O)[O-])c1	-8.1	.	12.2	0.6	.	.	.	.
CN1/C(=C\C=C2/C(=O)Oc3ccccc3C2=O)C(C)(C)c2ccccc21	.	.	.	.	98.0*	-6.0	5.1	13.1
CCOc1cc2c(C#N)c(N3CCCCC3)nc(N)c2c(N)n1	19.3	.	-1.7	30.5	50.5*	5.9	49.3*	58.0*
Cc1cccc(NC(=O)c2sc3nc4c(c(-c5cccs5)c3c2N)CN(C)CC4)c1	-7.5	27.2	22.3	18.2	37.6*	11.3	28.4*	35.2*
CCC1CCCCN1CCCNC(=O)CNC(=O)Cn1ccc2ccccc2c1=O (centres undefined)	-1.4	-6.5	-2.2	0.2	37.3*	-4.2	6.6	5.7
COc1ccc(C2C(C#N)=C(N)N(c3sc4c(c3C#N)CCCC4)C3=C2C(=O)CC(C)(C)C3)cc1 (centres undefined)	30.3	13.8	15.0	10.0	28.2*	6.6	7.7	6.4
CCCN1C=CC(=C/C=C(\C#N)C(=O)OCC)C=C1	.	.	.	.	180.6*	2.5	189.8*	176.6*
O=[N+]([O-])c1ccccc1N/N=C/c1c[nH]c2ccccc12	-4.4	-2.4	-4.0	-2.1	1.8	3.2	.	.
CC(O)(c1ccncc1)c1nc(-c2cccc(C(F)(F)F)c2)cs1 (centres undefined)	1.6	-6.2	-1.4	-0.8	.	.	.	.
